Data as given in ChEMBL document CHEMBL4325899, “Synthesis and photocytotoxic activity of [1,2,3]triazolo[4,5-h][1,6]naphthyridines and [1,3]oxazolo[5,4-h][1,6]naphthyridines” (Eur J Med Chem, 2019).
The source made the active and inactive calls. No cut-off for these calls is given here.

How the values were obtained:
MCF7 [1] = assay: Induction of apoptosis in human MCF7 cells assessed as necrotic cells at EC25 to EC75 after 4 hrs in presence of photoirradiation by Annexin V-FITC/propidium iodide staining-based flow cytometric analysis relative to control; type: functional
HT-29 = assay: Phototoxicity against human HT-29 cells preincubated for 5 mins followed by compound washout and subsequent UV irradiation at 1.5 J/cm2 for 5 mins measured after 72 hrs by MTT assay; type: functional, cell-based; details: HT-29, light or radiation study
In short: (§1)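 Compounds were diluted in DMSO (0.5% final), applied in triplicate for 5 min, then washed out with PBS. After medium removal, cells were irradiated on ice for 5 min at 365 nm (1.5 J/cm²) and then kept 72 h at 37 °C. Viability was read by MTT at 540 nm and expressed relative to 0.5% DMSO controls given the same treatment. EC50 is the concentration killing 50%, as the mean ± SD of at least three experiments.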

[2] = Dark toxicity against human MCF10A cells preincubated for 5 mins followed by compound washout and measured after 72 hrs by MTT assay; type: cell-based, MCF-10A
In short: (§2)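 Cells were plated and allowed to attach overnight. Compounds were diluted in DMSO (0.5% final), with each concentration in triplicate, and applied for 5 min. Cells were then washed in PBS and given fresh medium. Without irradiation, cells were held 72 h at up to 50 μM. MTT (5 mg/mL stock) was added for 4 h, crystals were dissolved in SDS/HCl overnight, and absorbance was read at 540 nm. CC50 is the concentration killing 50% of cells, taken as the mean of at least three experiments.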

A-375 = assay: Phototoxicity against human A375 cells preincubated for 5 mins followed by compound washout and subsequent UV irradiation at 1.5 J/cm2 for 5 mins measured after 72 hrs by MTT assay; type: functional, cell-based; details: A-375, light or radiation study; in short: as §1
MCF7 [3] = assay: Cell cycle arrest in human MCF7 cells assessed as accumulation of cells at S phase at EC50 after 24 hrs under UV-irradiation by propidium iodide staining-based flow cytometric analysis (reference value: 24.7%); type: functional
MCF7 [4] = assay: Cell cycle arrest in human MCF7 cells assessed as accumulation of cells at G2/M phase at EC25 after 24 hrs under UV-irradiation by propidium iodide staining-based flow cytometric analysis (reference value: 26.3%); type: functional
MCF7 [5] = assay: Induction of mitochondrial dysfunction in human MCF7 cells assessed as organelles fusion at 2 uM after 120 mins in presence of UV irradiation by Mitotracker Orange CMTM-ROS staining-based confocal microscopic analysis; type: functional, cell-based
In short: (§3)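 MCF7 cells (4x10⁵) were plated on glass slides for 24 h. They were then loaded with MitoTracker Orange CMTM-ROS (150 nM) for 45 min in phenol-red-free, serum-free medium, before 2 µM compound and UV photoactivation. Cells were fixed in 2% PFA 20 min or 2 h after UV and imaged confocally (ex 543 nm, em 560–620 nm). PMA (400 nM) served as ROS-inducer control.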

[6] = Selectivity index, ratio of EC50 for human MCF10A cells under UV irradiation at 1.5 J/cm2 to EC50 for human MCF7 cells under UV irradiation at 1.5 J/cm2; type: toxicity; details: MCF10A cells versus MCF7 cells, read-out: Ratio EC50
In short: (§4)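 SI is the EC50 under irradiation in non-tumor MCF10A cells divided by the EC50 under irradiation in the tumor line. Both were MTT read-outs 72 h after 1.5 J/cm² at 365 nm.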

[7] = Dark toxicity against human MCF7 cells preincubated for 5 mins followed by compound washout and measured after 72 hrs by MTT assay; type: cell-based; in short: as §2
MCF7 [8] = assay: Cell cycle arrest in human MCF7 cells assessed as accumulation of cells at subG1 phase at EC50 after 24 hrs under UV-irradiation by propidium iodide staining-based flow cytometric analysis (reference value: 4.8%); type: functional
[9] = Dark toxicity against human HT-29 cells preincubated for 5 mins followed by compound washout and measured after 72 hrs by MTT assay; type: cell-based; in short: as §2
MCF7 [10] = assay: Induction of mitochondrial dysfunction in human MCF7 cells assessed as perinuclear clustering at 2 uM after 20 mins in presence of UV irradiation by Mitotracker Orange CMTM-ROS staining-based confocal microscopic analysis; type: functional, cell-based; in short: as §3
MCF7 [11] = assay: Cell cycle arrest in human MCF7 cells assessed as accumulation at G0/G1 phase at EC25 after 24 hrs under UV-irradiation by propidium iodide staining-based flow cytometric analysis (reference value: 44.2%); type: functional
[12] = Selectivity index, ratio of EC50 for human MCF10A cells under UV irradiation at 1.5 J/cm2 to EC50 for human A375 cells under UV irradiation at 1.5 J/cm2; type: toxicity; details: MCF10A cells versus A375 cells, read-out: Ratio EC50; in short: as §4
MCF7 [13] = assay: Phototoxicity index, ratio of CC50 for human MCF7 cells to EC50 for human MCF7 cells under UV irradiation at 1.5 J/cm2
[14] = Drug localization in cytoplasm of human MCF7 cells at 2 uM measured after 30 to 60 mins by confocal microscopic analysis; type: ADME, subcellular; details: mcf7, 2 µM
MCF7 [15] = assay: Cell cycle arrest in human MCF7 cells assessed as accumulation of cells at subG1 phase at EC75 after 24 hrs under UV-irradiation by propidium iodide staining-based flow cytometric analysis (reference value: 4.8%); type: functional
[16] = Drug localization in cytoplasm of human MCF7 cells assessed as punctate formation at 2 uM measured within 10 mins by confocal microscopic analysis; type: ADME, subcellular; details: mcf7, 10 min

COc1ccc(-c2nc3c(nc(C)c4ccc(-c5ccccc5)nc43)o2)cc1
Activity (MCF7 [1]): 10% | EC50 (HT-29): 12 nM | CC50 at 72 h [2]: > 50000 nM | EC50 (A-375): 11 nM | Activity (MCF7 [3]): 25.6% | Activity (MCF7 [4]): 26.8% | Activity (MCF7 [5]): Active | selectivity ratio [6]: 86 | CC50 at 72 h [7]: > 50000 nM | Activity (MCF7 [8]): 4.4% | CC50 at 72 h [9]: > 50000 nM | Activity (MCF7 [10]): Active | Activity (MCF7 [11]): 44.1% | selectivity ratio [12]: 79 | Ratio CC50/EC50 (MCF7 [13]): >5000 | Drug uptake [14]: Active | Activity (MCF7 [15]): 4.4% | Drug uptake [16]: Active
